Measurements published in ChEMBL document CHEMBL4396876, “Antisulfatase, Osteogenic, and Anticancer Activities of Steroid Sulfatase Inhibitor EO-33 in Mice” (J Med Chem, 2019).
One block for each molecule: values may come before it.

How the values were obtained:
[1] = system: Mus musculus; test: Osteogenic activity in ovariectomized-induced C57BL/6 mouse model of osteoporosis assessed as recovery of tibia weight at 5 ug/kg, sc treated for 70 days relative to control; assay type: functional
Method in brief: (§1)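 Female C57BL/6 mice (63–70 days) ovariectomized under isoflurane; sham controls kept. 8/group, dosed SC in 0.1 mL MC:EtOH (92:8) for 70 days. Tibias excised and weighed (mg/g body weight). Calcium measured by ICP-MS after calcination at 600 °C for 6 h and HNO3 microwave digestion; expressed as mg/g tibia.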

[2] = system: Mus musculus; test: Osteogenic activity in ovariectomized-induced C57BL/6 mouse model of osteoporosis assessed as recovery of tibia calcium content at 5 ug/kg, sc treated for 70 days by Triple Quad ICP-MS analysis relative to control; assay type: functional; method in brief: as §1
[3] = system: Mus musculus; test: (§2) In vivo inhibition of STS in ovariectomized Balb/c mouse assessed as reduction in E1S-stimulated uterus weight at 5 mg/kg, sc administered once daily starting from day 2 to day 10 using MC/EtOH formulation and E1S addition on day 5 to 10 measured on day 11 relative to control; assay type: functional
Method in brief: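 Female Balb/c mice (15–20 g) ovariectomized under isoflurane, 5/group. Inhibitor given SC in 0.1 mL MC:EtOH (92:8) on days 2–10. E1S (2 µg/mouse, BID) or E1 (0.06 µg/mouse, ID) given SC on days 5–10. Vehicle controls included. Uterus dissected and weighed on day 11. Means ± SEM.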

[4] = system: Mus musculus; test: as §2, with “Ex” for “In”, “mouse liver homogenates” for “mouse”, “transformation of [3H]-E1S into [3H]-E1” for “E1S-stimulated uterus weight”, “11 by liquid scintillation counting method” for “11”; assay type: functional
Method in brief: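 Livers collected on day 11 from the OVX Balb/c uterotrophic protocol and homogenized in cold pH 7.4 phosphate buffer with protease inhibitors. 2000 g supernatant, 100 or 500 µg protein, incubated with [3H]-E1S/E1S (final 1 µM) in PBS for 2 h at 37 °C. Xylene extraction, then scintillation counting of both phases. Result given as % E1 formed. Triplicate.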

[5] = system: Mus musculus; test: Osteogenic activity in ovariectomized-induced C57BL/6 mouse model of osteoporosis assessed as recovery of tibia weight at 1 mg/kg, sc administered 6 days per week for 70 days relative to control; assay type: functional; method in brief: as §1
[6] = system: Mus musculus; test: Osteogenic activity in ovariectomized-induced C57BL/6 mouse model of osteoporosis assessed as recovery of tibia calcium content at 1 mg/kg, sc administered 6 days per week for 70 days by Triple Quad ICP-MS analysis relative to control; assay type: functional; method in brief: as §1
[7] = system: Mus musculus; test: Estrogenic activity in ovariectomized-induced C57BL/6 mouse model of osteoporosis assessed as stimulation of uterus weight at 1 mg/kg, sc administered 6 days per week for 70 days measured post last dose by necropsy analysis; assay type: ADME, organism-based; conditions: in vivo
[8] = Hepatotoxicity in ovariectomized-induced C57BL/6 mouse model of osteoporosis assessed as effect on liver weight at 1 mg/kg, sc administered 6 days per week for 70 days measured post last dose by necropsy analysis; assay type: toxicity, organism-based; conditions: in vivo
[9] = Toxicity in ovariectomized-induced C57BL/6 mouse model of osteoporosis assessed as effect on body weight at 1 mg/kg, sc administered 6 days per week for 70 days measured post last dose; assay type: organism-based; conditions: in vivo
Method in brief: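 Female C57BL/6 mice, 63-70 days old, ovariectomized under isoflurane (sham-operated controls), randomized by weight into groups of 8. Treated SC in 0.1 mL MC:EtOH (92:8) over 70 days; sham and OVX controls received vehicle alone. Mice weighed at the end of the protocol before necropsy.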

[10] = (§3) Drug level in Balb/c mouse treated with 2-{[4-({(Furan-2-ylmethyl)[(5-methylthiophen-2-yl)-methyl]amino}methyl)phenyl]carbonyl}-1,2,3,4-tetrahydroisoquinolin-7-yl Sulfamate assessed as metabolite formation at 30 mg/kg, sc administered as single dose using MC/EtOH formulation by LC-MS/MS analysis; assay type: ADME, organism-based; conditions: in vivo
Method in brief: (§4)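 Phenol metabolite EO-29 measured by LC-MS/MS in plasma of female Balb/c mice fasted 8 h, then given a single 30 mg/kg dose of the sulfamate in MC:EtOH (92:8), 0.1 mL, SC or by gavage. Sampled at 1, 3, 7, 12 and 24 h by cardiac puncture (2–3 mice/group).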

[11] = as §3, with “po” for “sc”, “administered via gavage” for “administered”; assay type: ADME, organism-based; conditions: in vivo; method in brief: as §4

Compound: C[C@]12CC[C@@H]3c4ccc(O)cc4CC[C@H]3[C@@H]1CC[C@@H]2O [ESTRADIOL]
Activity [1]: 100%
Activity [2]: 100%

Compound: COc1cc2c(cc1OS(N)(=O)=O)CC[C@@H]1[C@@H]2CC[C@@]2(C)[C@H]1CC[C@@]2(O)Cc1ccccc1
inhibition in vivo at 5 mg/kg [3]: 71%
inhibition in vivo at 5 mg/kg [4]: 100%

Compound: O=C(c1ccc(OCCN2CCCCC2)cc1)c1c(-c2ccc(O)cc2)sc2cc(O)ccc12 [RALOXIFENE]
Activity [5]: 100%
Activity [6]: 100%
Activity [7]: Toxic
Activity [8]: Non-Toxic
Activity [9]: Non-Toxic

Drug metabolism [10]: Metabolite_Detected
Drug metabolism [11]: Metabolite_Detected
Compound: Cc1ccc(CN(Cc2ccc(C(=O)N3CCc4ccc(O)cc4C3)cc2)Cc2ccco2)s1
